From ChEMBL document CHEMBL1121659 (J Med Chem, 1981)

Experiments:
[1] = Compound at the dose 10 mg/kg administered intraperitoneally was evaluated for the excretion rate in rats in 7 days through feces; assay type: ADME, organism-based; set-up: dose 10 mg/kg, route intraperitoneal; conditions: rat, faeces, ip, read-out: Excretion
In short: (§1)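 Male Wistar rats (150–330 g) in individual metabolic cages received [14C] compound 10 mg/kg ip in propylene glycol (5 mL/kg), n=4. Urine and feces were collected for 7 days. Urine was diluted with EtOH and counted directly. Fecal EtOH homogenates were dried, combusted and counted as trapped 14CO2.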

[2] = Compound at the dose 10 mg/kg administered intraperitoneally was evaluated for the excretion rate in rats in 7 days through urine; assay type: ADME, organism-based; set-up: dose 10 mg/kg, route intraperitoneal; conditions: rat, ip, read-out: Excretion; in short: as §1
[3] = Compound was evaluated for the cumulative excretion rate in rats at the dose 10 mg/kg, intraperitoneally for 18 days through feces; assay type: ADME, organism-based; set-up: dose 10 mg/kg, route intraperitoneal; conditions: rat, faeces, ip, read-out: Excretion
In short: (§2)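 Four male Wistar rats were dosed with [14C] compound at 10 mg/kg ip in propylene glycol (5 mL/kg). Urine and feces were collected at 3-day intervals for 18 days. Fecal EtOH homogenates were combusted and counted. Daily fecal rate for the 0–3 day interval was corrected for gastrointestinal transit time (about 18 h).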

[4] = Compound was evaluated for the cumulative excretion rate in rats at the dose 10 mg/kg, intraperitoneally for 18 days through urine; assay type: ADME, organism-based; set-up: dose 10 mg/kg, route intraperitoneal; conditions: rat, ip, read-out: Excretion; in short: as §2
[5] = Compound was evaluated for the in rats after the dose of 5 mg/kg intravenously, at the dose 4 hour biliary excretion; assay type: ADME, organism-based; set-up: dose 5 mg/kg, route intravenous; conditions: rat, bile, iv, read-out: Excretion
In short: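 Three male rats with jugular cannulae, body temperature held at 37–38 °C, received [14C] compound 5 mg/kg by 3–5 min infusion in propylene glycol–ethanol–0.1 N NaOH (4:1:5, 1 mL/kg). Bile was collected in two 30-min periods, then hourly up to 4 h, and counted. Bile volume was also determined.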

Rattus norvegicus = assay: excretion rate in rats after the dose of 5 mg/kg intravenously, at the dose 4 hour Rate of biliary excretion; 0.06-0.15%/h; assay type: ADME, organism-based, Bile; set-up: dose 5 mg/kg, route intravenous; conditions: in vivo, iv
[6] = Compound was evaluated for the average apparent volume of distribution when administered through intravenous route; assay type: ADME, organism-based; conditions: in vivo, read-out: Vd app
In short: (§3)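 Male Wistar rats under pentobarbital (25 mg/kg ip) received [14C] compound 5 mg/kg iv in propylene glycol–0.1 N NaOH (1:1). Dosing was by jugular infusion, or by tail vein for later time points.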

[7] = Compound was evaluated for the Brain levels at 24 h in the Swiss webster mouse when administered at the […]; assay type: ADME, organism-based; conditions: read-out: Plasma level
In short: (§4)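 Swiss Webster mice (20–30 g) received [14C] compound 10 mg/kg ip. Four animals were killed at each of 12, 18, 24, 36, 48 and 72 h. Radioactivity was measured in plasma and brain, and the plasma elimination half-life was derived from these levels.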

[8] = Compound was evaluated for the average plasma levels at 24 hours, after administration of intraperitoneal route; assay type: ADME; conditions: ip, read-out: Plasma level
In short: (§5)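 Male Wistar rats were given [14C] compound 5 mg/kg ip in propylene glycol (2 mL/kg). Blood was taken by cardiac puncture under ether at 1, 2, 3, 5 and 7 days, six rats per time point. Plasma 14C was counted to give the β-phase elimination half-life and plasma levels.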

[9] = Compound was evaluated for the average plasma levels at 24 hours, after administration of intravenous route; assay type: ADME; conditions: read-out: Plasma level; in short: as §3
[10] = Compound was evaluated for the plasma level at 18 hr in the Swiss webster mouse when administered at the […]; assay type: ADME; conditions: read-out: Plasma level; in short: as §4
[11] = Compound was evaluated for the biological half life in rats after a dose of 5 mg/kg given intraperitoneal route; assay type: ADME, organism-based; set-up: dose 5 mg/kg, route intraperitoneal; conditions: rat, in vivo, ip; in short: as §5
[12] = Compound was evaluated for the biological half life in rats after a dose of 5 mg/kg given intravenous route; assay type: ADME, organism-based; set-up: dose 5 mg/kg, route intravenous; conditions: rat, in vivo; in short: as §3
[13] = Compound was evaluated for the plasma biological half life in the Swiss webster mouse when administered at the […]; assay type: ADME, organism-based; in short: as §4
[14] = Compound was evaluated for the toxicity in mouse on 7 th day when administered through Oral route; assay type: organism-based; conditions: in vivo
In short: (§6)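 Male Swiss Webster mice (20–40 g) dosed in propylene glycol (10–20 mL/kg), ip at 10, 20, 50, 100 and 200 mg/kg or po at 100 and 200 mg/kg. Ten mice per dose level, observed for toxicity for 1 week. LD50 taken at 7 days.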

[15] = Compound was evaluated for the toxicity in mouse on 7 th day when administered through intraperitoneal route; assay type: organism-based; conditions: in vivo, ip; in short: as §6
Mus musculus [16] = assay: Time to first twitch in intravenous pentylenetetrazole test in mice at 100 mg/kg for 30 h time of test; assay type: functional
In short: (§7)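 Carworth Farm No. 1 mice (average 20 g) were dosed ip. At set times afterwards, 0.5% pentylenetetrazol in heparinized saline was infused into the tail vein at 0.34 mL/min. Time to first twitch was recorded in individual mice, with observation to 240 s.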

Mus musculus [17] = assay: Time to first twitch in intravenous pentylenetetrazole test in mice at 100 mg/kg for 48 hr time of test; assay type: functional; in short: as §7
Mus musculus [18] = assay: Time to first twitch in intravenous pentylenetetrazole test in mice at 100 mg/kg for 72 hr time of test; assay type: functional; in short: as §7
Mus musculus [19] = assay: Time to first twitch in intravenous pentylenetetrazole test in mice at 100 mg/kg for 96 hr time of test; assay type: functional; in short: as §7
Mus musculus [20] = assay: Time to first twitch in intravenous pentylenetetrazole test in mice at 1000 mg/kg for 24 hr time of test; assay type: functional; in short: as §7
Mus musculus [21] = assay: Time to first twitch in intravenous pentylenetetrazole test in mice at 150 mg/kg for 30 hr time of test; assay type: functional; in short: as §7
Mus musculus [22] = assay: Time to first twitch in intravenous pentylenetetrazole test in mice at 150 mg/kg for 48 hr time of test; assay type: functional; in short: as §7
Mus musculus [23] = assay: Time to first twitch in intravenous pentylenetetrazole test in mice at 150 mg/kg for 72 h time of test; assay type: functional; in short: as §7
Mus musculus [24] = assay: Compound was evaluated for the neurotoxicity after intraperitoneal administration at 24 hours; assay type: organism-based; conditions: in vivo, ip
In short: (§8)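 Rotarod ataxia test in Carworth Farm No. 1 mice, run by the ADD program. Dosed ip in aqueous 30% PEG 400. Neurological deficit scored at 24 and 48 h after doses up to 1000 mg/kg.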

Mus musculus [25] = assay: Compound was evaluated for the neurotoxicity after intraperitoneal administration at 48 hours; assay type: organism-based; conditions: in vivo, ip; in short: as §8
Mus musculus [26] = assay: Time to first twitch in intravenous pentylenetetrazole test in mice at 150 mg/kg for 96 hr time of test; assay type: functional; in short: as §7
Mus musculus [27] = assay: Time to first twitch in intravenous pentylenetetrazole test in mice at 200 mg/kg for 30 h time of test; assay type: functional; in short: as §7
Mus musculus [28] = assay: Time to first twitch in intravenous pentylenetetrazole test in mice at 200 mg/kg for 48 hr time of test; assay type: functional; in short: as §7
Mus musculus [29] = assay: Time to first twitch in intravenous pentylenetetrazole test in mice at 200 mg/kg for 72 hr time of test; assay type: functional; in short: as §7
Mus musculus [30] = assay: Time to first twitch in intravenous pentylenetetrazole test in mice at 200 mg/kg for 96 hr time of test; assay type: functional; in short: as §7
Mus musculus [31] = assay: Time to first twitch in intravenous pentylenetetrazole test in mice at 300 mg/kg for 30 hr time of test; assay type: functional; in short: as §7
Mus musculus [32] = assay: Time to first twitch in intravenous pentylenetetrazole test in mice at 300 mg/kg for 48 hr time of test; assay type: functional; in short: as §7
Mus musculus [33] = assay: Time to first twitch in intravenous pentylenetetrazole test in mice at 300 mg/kg for 72 h time of test; assay type: functional; in short: as §7
Mus musculus [34] = assay: Time to first twitch in intravenous pentylenetetrazole test in mice at 500 mg/kg for 24 hr time of test; assay type: functional
In short: (§9)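 Carworth Farm no. 1 mice (av wt 20 g) given the compound ip; at the designated time afterwards, 0.5% pentylenetetrazol in heparinized saline was infused into the tail vein at 0.34 mL/min. Time to first twitch (minimal excitation) was recorded for individual mice, observed up to 240 s.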

Mus musculus [35] = assay: Time to first twitch in intravenous pentylenetetrazole test in mice at 500 mg/kg for 48 hr time of test; assay type: functional; in short: as §9
Mus musculus [36] = assay: Time to first twitch in intravenous pentylenetetrazole test in mice at 750 mg/kg for 24 hr time of test; assay type: functional; in short: as §9
Mus musculus [37] = assay: Time to first twitch in intravenous pentylenetetrazole test in mice at 750 mg/kg for 48 hr time of test; assay type: functional; in short: as §9
[38] = Compound was evaluated for the tissue levels after 1 hour of administration of 5 mg/kg through intravenous route, the given data is tissue/plasma ratios red cells; assay type: ADME, organism-based; set-up: dose 5 mg/kg, route intravenous
In short: (§10)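 Anesthetized male Wistar rats received [14C] compound 5 mg/kg by slow jugular infusion in propylene glycol–0.1 N NaOH (1:1). Tissues were taken at 1 h, four per group, rinsed, blotted and weighed. Fat, muscle and red cells were combusted directly, other organs after EtOH homogenization. Tissue/plasma 14C ratios were computed.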

[39] = Compound was evaluated for the tissue levels after 1 hour of administration of 5 mg/kg through intravenous route, the given data is tissue/plasma ratios Muscle; assay type: ADME, organism-based; set-up: dose 5 mg/kg, route intravenous; in short: as §10
[40] = Compound was evaluated for the tissue levels after 1 hour of administration of 5 mg/kg through intravenous route, the given data is tissue/plasma ratios brain; assay type: ADME, organism-based; set-up: dose 5 mg/kg, route intravenous; in short: as §10
[41] = Compound was evaluated for the tissue levels after 1 hour of administration of 5 mg/kg through intravenous route, the given data is tissue/plasma ratios gastrointestinal tract; assay type: ADME, organism-based; set-up: dose 5 mg/kg, route intravenous; in short: as §10
[42] = Compound was evaluated for the tissue levels after 1 hour of administration of 5 mg/kg through intravenous route, the given data is tissue/plasma ratios heart; assay type: ADME, organism-based; set-up: dose 5 mg/kg, route intravenous; in short: as §10
[43] = Compound was evaluated for the tissue levels after 1 hour of administration of 5 mg/kg through intravenous route, the given data is tissue/plasma ratios kidneys; assay type: ADME, organism-based, Kidney; set-up: dose 5 mg/kg, route intravenous; in short: as §10
[44] = Compound was evaluated for the tissue levels after 1 hour of administration of 5 mg/kg through intravenous route, the given data is tissue/plasma ratios liver; assay type: ADME, organism-based; set-up: dose 5 mg/kg, route intravenous; in short: as §10
[45] = Compound was evaluated for the tissue levels after 1 hour of administration of 5 mg/kg through intravenous route, the given data is tissue/plasma ratios lungs; assay type: ADME, organism-based; set-up: dose 5 mg/kg, route intravenous; in short: as §10
[46] = Compound was evaluated for the biological half life of elimination in feces; assay type: ADME, tissue-based; conditions: faeces

O=C1NC(=O)C(c2ccc(C(F)(F)F)cc2)(c2ccc(C(F)(F)F)cc2)N1
dose excreted at 168 h [1]: 67%
dose excreted at 168 h [2]: 0.3%
dose excreted at 432 h [3]: 94%
dose excreted at 432 h [4]: 0.25%
dose excreted at 4 h [5]: 0.5%
Excretion rate (Rattus norvegicus): 0.15
Vd [6]: 0.42 L/kg
concentration at 24 h [7]: 3500 ng/mL
concentration at 24 h [8]: 11000 ng/mL
concentration at 24 h [9]: 9400 ng/mL
concentration at 18 h [10]: 27000 ng/mL
half-life [11]: 71.7 h
half-life [12]: 66.7 h
half-life [13]: 115 h
LD50 at 7 days [14]: 100 mg/kg
LD50 at 7 days [15]: 40 mg/kg
Time (Mus musculus [16]): 23.1 s
Time (Mus musculus [17]): 24.3 s
Time (Mus musculus [18]): 27.1 s
Time (Mus musculus [19]): 27.5 s
Time (Mus musculus [20]): 25.5 s
Time (Mus musculus [21]): 28.6 s
Time (Mus musculus [22]): 26.7 s
Time (Mus musculus [23]): 24.1 s
Toxic dose (Mus musculus [24]): 750 mg/kg
Toxic dose (Mus musculus [25]): 1000 mg/kg
Time (Mus musculus [26]): 23.4 s
Time (Mus musculus [27]): 29.6 s
Time (Mus musculus [28]): 24.5 s
Time (Mus musculus [29]): 23.6 s
Time (Mus musculus [30]): 34.5 s
Time (Mus musculus [31]): 22 s
Time (Mus musculus [32]): 32.4 s
Time (Mus musculus [33]): 24.9 s
Time (Mus musculus [34]): 27.3 s
Time (Mus musculus [35]): 28.7 s
Time (Mus musculus [36]): 26.6 s
Time (Mus musculus [37]): 71 s
Kp at 1 h [38]: 0.12
Kp at 1 h [39]: 0.41
Kp at 1 h [40]: 0.14
Kp at 1 h [41]: 0.48
Kp at 1 h [42]: 0.66
Kp at 1 h [43]: 0.61
Kp at 1 h [44]: 0.96
Kp at 1 h [45]: 0.62
half-life [46]: 93.6 h
